# Measured values taken from ChEMBL document CHEMBL1944580, “Synthesis of novel sulfonamide-1,2,4-triazoles, 1,3,4-thiadiazoles and 1,3,4-oxadiazoles, as potential antibacterial and antifungal agents. Biological evaluation and conformational analysis studies” (2012).
# Key:
# [1] = system: Staphylococcus aureus; assay: Antibacterial activity against Staphylococcus aureus ATCC 6538 after 24 hrs by micro dilution method; assay type: functional; conditions: ATCC 6538, 24 h
# In short: (§1)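 Microdilution MIC in 96-well plates. Bacterial suspensions adjusted in sterile saline to 1.0 × 10^5 CFU/ml, giving 1.0 × 10^4 cfu per well in LB broth. Compounds tested at up to 1 mg/ml. Plates incubated 24 h. MIC taken as the lowest concentration with no visible growth under a binocular microscope. OD at 655 nm was also read against a blank and the positive control. Streptomycin and ampicillin were the positive controls.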
# [2] = system: Bacillus cereus; assay: Antibacterial activity against Bacillus cereus clinical isolate after 24 hrs by micro dilution method; assay type: functional; in short: as §1
# [3] = system: Micrococcus flavus; assay: Antibacterial activity against Micrococcus flavus ATCC 10240 after 24 hrs by micro dilution method; assay type: functional; conditions: ATCC 10240, 24 h; in short: as §1
# [4] = system: Listeria monocytogenes; assay: Antibacterial activity against Listeria monocytogenes NCTC 7973 after 24 hrs by micro dilution method; assay type: functional; conditions: NCTC 7973, 24 h; in short: as §1
# [5] = system: Pseudomonas aeruginosa; assay: Antibacterial activity against Pseudomonas aeruginosa ATCC 27853 after 24 hrs by micro dilution method; assay type: functional; conditions: ATCC 27853, 24 h; in short: as §1
# [6] = system: Enterobacter cloacae; assay: Antibacterial activity against Enterobacter cloacae human isolate after 24 hrs by micro dilution method; assay type: functional; in short: as §1
# [7] = system: Salmonella typhimurium; assay: Antibacterial activity against Salmonella Typhimurium ATCC 13311 after 24 hrs by micro dilution method; assay type: functional, Salmonella enterica subsp. enterica serovar Typhimurium; conditions: Salmonella enterica, ATCC 13311, 24 h; in short: as §1
# [8] = system: Escherichia coli; assay: Antibacterial activity against Escherichia coli ATCC 35210 after 24 hrs by micro dilution method; assay type: functional; conditions: ATCC 35210, 24 h; in short: as §1
# [9] = system: Staphylococcus aureus; assay: Antibacterial activity against Staphylococcus aureus ATCC 6538 treated for 24 hrs followed by sub-cultivated for 72 hrs by micro dilution method; assay type: functional
# In short: (§2)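 2 µl from each well was serially subcultured into 100 µl fresh broth per well and incubated a further 72 h. MBC is the lowest concentration with no visible growth, taken as 99.5% killing of the original inoculum. Streptomycin and ampicillin were the positive controls.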
# [10] = system: Bacillus cereus; assay: Antibacterial activity against Bacillus cereus clinical isolate treated for 24 hrs followed by sub-cultivated for 72 hrs by micro dilution method; assay type: functional; in short: as §2
# [11] = system: Micrococcus flavus; assay: Antibacterial activity against Micrococcus flavus ATCC 10240 treated for 24 hrs followed by sub-cultivated for 72 hrs by micro dilution method; assay type: functional; in short: as §2
# [12] = system: Listeria monocytogenes; assay: Antibacterial activity against Listeria monocytogenes NCTC 7973 treated for 24 hrs followed by sub-cultivated for 72 hrs by micro dilution method; assay type: functional; in short: as §2
# [13] = system: Pseudomonas aeruginosa; assay: Antibacterial activity against Pseudomonas aeruginosa ATCC 27853 treated for 24 hrs followed by sub-cultivated for 72 hrs by micro dilution method; assay type: functional; in short: as §2
# [14] = system: Enterobacter cloacae; assay: Antibacterial activity against Enterobacter cloacae human isolate treated for 24 hrs followed by sub-cultivated for 72 hrs by micro dilution method; assay type: functional; in short: as §2
# [15] = system: Salmonella typhimurium; assay: Antibacterial activity against Salmonella Typhimurium ATCC 13311 treated for 24 hrs followed by sub-cultivated for 72 hrs by micro dilution method; assay type: functional, Salmonella enterica subsp. enterica serovar Typhimurium; conditions: Salmonella enterica; in short: as §2
# [16] = system: Escherichia coli; assay: Antibacterial activity against Escherichia coli ATCC 35210 treated for 24 hrs followed by sub-cultivated for 72 hrs by micro dilution method; assay type: functional; in short: as §2
# [17] = system: Talaromyces funiculosus; assay: Antifungal activity against Penicillium funiculosum ATCC 36839 after 72 hrs by serial dilution method; assay type: functional; conditions: ATCC 36839, 72 h
# In short: (§3)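 Modified microdilution MIC. Spores were washed from malt agar cultures with sterile 0.85% saline containing 0.1% Tween 80 and adjusted to about 1.0 × 10^5 per 100 µl well in malt broth. Compounds were dissolved in DMSO (1 mg/ml). Plates incubated 72 h at 28 °C. MIC is the lowest concentration with no visible growth under a binocular microscope. Bifonazole and ketoconazole were the references.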
# [18] = system: Penicillium ochrochloron; assay: Antifungal activity against Penicillium ochrochloron ATCC 9112 after 72 hrs by serial dilution method; assay type: functional; conditions: ATCC 9112, 72 h; in short: as §3
# [19] = system: Trichoderma viride; assay: Antifungal activity against Trichoderma viride IAM 5061 after 72 hrs by serial dilution method; assay type: functional; conditions: IAM 5061, 72 h; in short: as §3
# [20] = system: Aspergillus fumigatus; assay: Antifungal activity against Aspergillus fumigatus human isolate after 72 hrs by serial dilution method; assay type: functional; in short: as §3
# [21] = system: Aspergillus niger; assay: Antifungal activity against Aspergillus niger ATCC 6275 after 72 hrs by serial dilution method; assay type: functional; conditions: ATCC 6275, 72 h; in short: as §3
# [22] = system: Aspergillus flavus; assay: Antifungal activity against Aspergillus flavus ATCC 9643 after 72 hrs by serial dilution method; assay type: functional; conditions: ATCC 9643, 72 h; in short: as §3
# [23] = system: Aspergillus versicolor; assay: Antifungal activity against Aspergillus versicolor ATCC 11730 after 72 hrs by serial dilution method; assay type: functional; conditions: ATCC 11730, 72 h; in short: as §3
# [24] = system: Fulvia fulva; assay: Antifungal activity against Fulvia fulva after 72 hrs by serial dilution method; assay type: functional; in short: as §3
# [25] = system: Talaromyces funiculosus; assay: Antifungal activity against Penicillium funiculosum ATCC 36839 treated for 72 hrs followed by sub-cultivated for 5 days by serial dilution method; assay type: functional
# In short: (§4)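 MFC obtained after the 72 h, 28 °C malt-broth microdilution (spore inoculum about 1.0 × 10^5 per well, compounds from 1 mg/ml DMSO). 2 µl was serially subcultured into 100 µl broth per well and incubated a further 5 days at 28 °C. MFC is the lowest concentration with no visible growth, taken as 99.5% killing of the original inoculum.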
# [26] = system: Penicillium ochrochloron; assay: Antifungal activity against Penicillium ochrochloron ATCC 9112 treated for 72 hrs followed by sub-cultivated for 5 days by serial dilution method; assay type: functional; in short: as §4
# [27] = system: Trichoderma viride; assay: Antifungal activity against Trichoderma viride IAM 5061 treated for 72 hrs followed by sub-cultivated for 5 days by serial dilution method; assay type: functional; in short: as §4
# [28] = system: Aspergillus fumigatus; assay: Antifungal activity against Aspergillus fumigatus human isolate treated for 72 hrs followed by sub-cultivated for 5 days by serial dilution method; assay type: functional; in short: as §4
# [29] = system: Aspergillus niger; assay: Antifungal activity against Aspergillus niger ATCC 6275 treated for 72 hrs followed by sub-cultivated for 5 days by serial dilution method; assay type: functional; in short: as §4
# [30] = system: Aspergillus flavus; assay: Antifungal activity against Aspergillus flavus ATCC 9643 treated for 72 hrs followed by sub-cultivated for 5 days by serial dilution method; assay type: functional; in short: as §4
# [31] = system: Aspergillus versicolor; assay: Antifungal activity against Aspergillus versicolor ATCC 11730 treated for 72 hrs followed by sub-cultivated for 5 days by serial dilution method; assay type: functional; in short: as §4
# [32] = system: Fulvia fulva; assay: Antifungal activity against Fulvia fulva treated for 72 hrs followed by sub-cultivated for 5 days by serial dilution method; assay type: functional; in short: as §4
MIC [1] [µM],MIC [2] [µM],MIC [3] [µM],MIC [4] [µM],MIC [5] [µM],MIC [6] [µM],MIC [7] [µM],MIC [8] [µM],MIC [17] [µM],MIC [18] [µM],MIC [19] [µM],MIC [20] [µM],Compound,MBC [9] [µM],MBC [10] [µM],MBC [11] [µM],MBC [12] [µM],MBC [13] [µM],MBC [14] [µM],MBC [15] [µM],MBC [16] [µM],other results
270,270,270,270,540,270,270,540,140,140,70,140,COc1cc(Cc2n[nH]c(=S)n2C)c(S(=O)(=O)N(C)C)cc1OC,540,540,540,270,540,270,270,540,MIC [21]: 70 µM; MIC [22]: 70 µM; MIC [23]: 140 µM; MIC [24]: 70 µM; MFC [25]: 270 µM; MFC [26]: 270 µM; MFC [27]: 140 µM; MFC [28]: 270 µM; MFC [29]: 140 µM; MFC [30]: 140 µM; MFC [31]: 270 µM; MFC [32]: 140 µM
260,520,260,260,260,260,260,260,130,130,70,130,CCn1c(Cc2cc(OC)c(OC)cc2S(=O)(=O)N(C)C)n[nH]c1=S,520,520,520,520,260,520,260,520,MIC [21]: 70 µM; MIC [22]: 70 µM; MIC [23]: 130 µM; MIC [24]: 70 µM; MFC [25]: 260 µM; MFC [26]: 260 µM; MFC [27]: 130 µM; MFC [28]: 260 µM; MFC [29]: 130 µM; MFC [30]: 260 µM; MFC [31]: 260 µM; MFC [32]: 70 µM
500,250,250,250,500,250,500,500,130,130,60,130,CCCn1c(Cc2cc(OC)c(OC)cc2S(=O)(=O)N(C)C)n[nH]c1=S,500,500,500,250,500,250,500,500,MIC [21]: 60 µM; MIC [22]: 60 µM; MIC [23]: 250 µM; MIC [24]: 60 µM; MFC [25]: 250 µM; MFC [26]: 250 µM; MFC [27]: 130 µM; MFC [28]: 250 µM; MFC [29]: 130 µM; MFC [30]: 130 µM; MFC [31]: 500 µM; MFC [32]: 130 µM
380,250,630,630,630,630,630,630,130,130,10,130,COc1cc(Cc2n[nH]c(=S)n2C(C)C)c(S(=O)(=O)N(C)C)cc1OC,380,500,630,630,630,630,630,630,MIC [21]: 130 µM; MIC [22]: 130 µM; MIC [23]: 130 µM; MIC [24]: 250 µM; MFC [25]: 250 µM; MFC [26]: 380 µM; MFC [27]: 30 µM; MFC [28]: 250 µM; MFC [29]: 380 µM; MFC [30]: 380 µM; MFC [31]: 380 µM; MFC [32]: 250 µM
